The test system of experiment [1] is PC-3. In words: Antiproliferative activity against human PC3 cells after 72 hrs by MTT assay. Format: functional, cell-based. The conditions noted are these: PC-3, 72 h. In a few lines: (§1)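 Exponentially growing cells, 4×10^3/well, attached 24 h, then medium replaced with fresh medium holding graded compound concentrations for 72 h. MTT (5 mg/mL stock) added for 4 h, formazan dissolved in DMSO, absorbance at 570 nm; IC50 calculated from dose-response data.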

In experiment [2] the test system is ECa-109 cell line. As to the kind of experiment: Antiproliferative activity against human EC109 cells after 72 hrs by MTT assay. Format: functional, cell-based. The following applies: ECa-109, 72 h. Put shortly:
as §1
(In general: Formazan colour is commonly taken as a measure of viable cells.)

Experiment [3] has as its system MGC-803. As to the kind of experiment: Antiproliferative activity against human MGC803 cells after 72 hrs by MTT assay. In kind it is functional, cell-based. The following applies: MGC-803, 72 h. In a few lines:
as §1

Experiment [4] relates to GES1. In words: Antiproliferative activity against human GES-1 cells after 72 hrs by MTT assay. Format: cell-based. The following applies: GES1, 72 h. In a few lines:
as §1

SMILES strings stand for the structures. Some results are limits rather than exact numbers.

In general, IC50 refers to the point on the concentration scale where inhibition reaches its midpoint. A low value points to inhibition by little substance. As to `CCOc1cc(-c2cccc(Br)c2)cc([C@H]2CC[C@H]3[C@@H]4CC=C5C[C@@H](O)CC[C@]5(C)[C@H]4CC[C@]23C)n1`, the IC50 is 21.7 µM in experiment [1], over 32 µM in experiment [2], over 32 µM in experiment [3] and over 32 µM in experiment [4].

On to `CCOc1cc(-c2ccc(S(C)(=O)=O)cc2)cc([C@H]2CC[C@H]3[C@@H]4CC=C5C[C@@H](O)CC[C@]5(C)[C@H]4CC[C@]23C)n1`, for which the half-inhibitory concentration (IC50) was over 32 µM in experiment [1], 31.3 µM in experiment [2], over 32 µM in experiment [3] and over 32 µM in experiment [4].

For the compound `CCOc1nc([C@H]2CC[C@H]3[C@@H]4CC=C5C[C@@H](O)CC[C@]5(C)[C@H]4CC[C@]23C)cc(-c2ccc(S(C)(=O)=O)cc2)c1C#N`, the concentration for half-maximal inhibition (IC50) in experiment [1], in experiment [2], in experiment [3] and in experiment [4] was over 32 µM in each case.

As to `CCOc1cc(-c2ccc(C#N)cc2)cc([C@H]2CC[C@H]3[C@@H]4CC=C5C[C@@H](O)CC[C@]5(C)[C@H]4CC[C@]23C)n1`, the IC50 in experiment [1] is 24.6 µM; in experiment [2], over 32 µM; in experiment [3], 23.7 µM; in experiment [4] it was over 32 µM.

With `CCOc1cc(-c2ccco2)cc([C@H]2CC[C@H]3[C@@H]4CC=C5C[C@@H](O)CC[C@]5(C)[C@H]4CC[C@]23C)n1`, the concentration for half-maximal inhibition (IC50) in experiment [1] was 10.8 µM; in experiment [2], 26.2 µM; in experiment [3] it was 26.1 µM; in experiment [4], over 32 µM.

As to `CCOc1nc([C@H]2CC[C@H]3[C@@H]4CC=C5C[C@@H](O)CC[C@]5(C)[C@H]4CC[C@]23C)cc(-c2ccc(C)cc2)c1C#N`, the IC50 in experiment [1], in experiment [2], in experiment [3] and in experiment [4] was over 32 µM in each case.

Take `CCOc1cc(-c2ccc(Cl)cc2)cc([C@H]2CC[C@H]3[C@@H]4CC=C5C[C@@H](O)CC[C@]5(C)[C@H]4CC[C@]23C)n1`: the IC50 in experiment [1] was over 32 µM; in experiment [2], over 32 µM; in experiment [3], 19.2 µM; in experiment [4] it was over 32 µM.

Regarding `CCOc1cc(-c2ccc(Br)cc2)cc([C@H]2CC[C@H]3[C@@H]4CC=C5C[C@@H](O)CC[C@]5(C)[C@H]4CC[C@]23C)n1`, the IC50 in experiment [1], in experiment [2], in experiment [3] and in experiment [4] was over 32 µM each time.

As for `CCOc1nc([C@H]2CC[C@H]3[C@@H]4CC=C5C[C@@H](O)CC[C@]5(C)[C@H]4CC[C@]23C)cc(-c2cccc([N+](=O)[O-])c2)c1C#N`, the half-inhibitory concentration (IC50) in experiment [1] was 7.77 µM; in experiment [2], 27.6 µM; in experiment [3], 13.1 µM; in experiment [4], over 32 µM.

Turning to `CCOc1nc([C@H]2CC[C@H]3[C@@H]4CC=C5C[C@@H](O)CC[C@]5(C)[C@H]4CC[C@]23C)cc(-c2cccs2)c1C#N`, the IC50 in experiment [1] is 6.98 µM; in experiment [2] it was 9.84 µM; in experiment [3] it was 23.6 µM; in experiment [4], over 32 µM.

For the compound `CCOc1cc(-c2cc(F)cc(F)c2)cc([C@H]2CC[C@H]3[C@@H]4CC=C5C[C@@H](O)CC[C@]5(C)[C@H]4CC[C@]23C)n1`, the half-inhibitory concentration (IC50) was 16.5 µM in experiment [1], over 32 µM in experiment [2], over 32 µM in experiment [3] and over 32 µM in experiment [4].

Take `CCOc1nc([C@H]2CC[C@H]3[C@@H]4CC=C5C[C@@H](O)CC[C@]5(C)[C@H]4CC[C@]23C)cc(-c2cccc(Br)c2)c1C#N`: the IC50 was 9.42 µM in experiment [1], over 32 µM in experiment [2], 28.5 µM in experiment [3] and 21.9 µM in experiment [4].

On to `CCOc1nc([C@H]2CC[C@H]3[C@@H]4CC=C5C[C@@H](O)CC[C@]5(C)[C@H]4CC[C@]23C)cc(-c2cc(F)cc(F)c2)c1C#N`, for which the IC50 in experiment [1] was 6.99 µM; in experiment [2], 20 µM; in experiment [3], 12.3 µM; in experiment [4] it was over 32 µM.

As for `CCOc1cc(-c2ccncc2)cc([C@H]2CC[C@H]3[C@@H]4CC=C5C[C@@H](O)CC[C@]5(C)[C@H]4CC[C@]23C)n1`, the IC50 in experiment [1] is 6.37 µM; in experiment [2] it was 16.6 µM; in experiment [3], 4.48 µM; in experiment [4] it was 15.7 µM.

As to `CCOc1cc(-c2ccc(F)cc2)cc([C@H]2CC[C@H]3[C@@H]4CC=C5C[C@@H](O)CC[C@]5(C)[C@H]4CC[C@]23C)n1`, the half-maximal inhibitory concentration (IC50) in experiment [1], in experiment [2], in experiment [3] and in experiment [4] was over 32 µM in each case.

For the compound `CCOc1nc([C@H]2CC[C@H]3[C@@H]4CC=C5C[C@@H](O)CC[C@]5(C)[C@H]4CC[C@]23C)cc(-c2ccccc2)c1C#N`, the concentration for half-maximal inhibition (IC50) turned out to be 4.39 µM in experiment [1], 13.3 µM in experiment [2], 15.8 µM in experiment [3] and 7.8 µM in experiment [4].

Consider `CCOc1cc(-c2cccs2)cc([C@H]2CC[C@H]3[C@@H]4CC=C5C[C@@H](O)CC[C@]5(C)[C@H]4CC[C@]23C)n1`, for which the half-maximal inhibitory concentration (IC50) in experiment [1] was 15.3 µM; in experiment [2] it was 17.6 µM; in experiment [3] it was over 32 µM; in experiment [4], over 32 µM.

Turning to `CCOc1nc([C@H]2CC[C@H]3[C@@H]4CC=C5C[C@@H](O)CC[C@]5(C)[C@H]4CC[C@]23C)cc(-c2ccc(Br)cc2)c1C#N`, the IC50 is 13.7 µM in experiment [1], over 32 µM in experiment [2], over 32 µM in experiment [3] and over 32 µM in experiment [4].

Turning to `CCOc1nc([C@H]2CC[C@H]3[C@@H]4CC=C5C[C@@H](O)CC[C@]5(C)[C@H]4CC[C@]23C)cc(-c2ccc(F)cc2)c1C#N`, the 50% inhibitory concentration (IC50) in experiment [1], in experiment [2], in experiment [3] and in experiment [4] was over 32 µM in each case.

For the compound `CCOc1nc([C@H]2CC[C@H]3[C@@H]4CC=C5C[C@@H](O)CC[C@]5(C)[C@H]4CC[C@]23C)cc(-c2ccsc2)c1C#N`, the 50% inhibitory concentration (IC50) in experiment [1] was 12.2 µM; in experiment [2], 10.6 µM; in experiment [3], 22.3 µM; in experiment [4], 30.1 µM.

Consider `CCOc1cc(-c2ncccc2Br)cc([C@H]2CC[C@H]3[C@@H]4CC=C5C[C@@H](O)CC[C@]5(C)[C@H]4CC[C@]23C)n1`, for which the IC50 in experiment [1] is 13.4 µM; in experiment [2] it was over 32 µM; in experiment [3] it was 25.8 µM; in experiment [4], over 32 µM.

As for `CCOc1nc([C@H]2CC[C@H]3[C@@H]4CC=C5C[C@@H](O)CC[C@]5(C)[C@H]4CC[C@]23C)cc(-c2ccc(Cl)cc2)c1C#N`, the IC50 in experiment [1] is 10.4 µM; in experiment [2], over 32 µM; in experiment [3], over 32 µM; in experiment [4], over 32 µM.

In the case of `CCOc1cc(-c2ccc(C)cc2)cc([C@H]2CC[C@H]3[C@@H]4CC=C5C[C@@H](O)CC[C@]5(C)[C@H]4CC[C@]23C)n1`, the IC50 in experiment [1], in experiment [2], in experiment [3] and in experiment [4] was over 32 µM in each case.

The record behind these values is ChEMBL document CHEMBL4145468, “Synthesis and biological evaluation of new steroidal pyridines as potential anti-prostate cancer agents” (Eur J Med Chem, 2018).
